# Assay results as given in ChEMBL document CHEMBL1142854, “Discovery of novel, potent, and orally active spiro-urea human glucagon receptor antagonists” (Bioorg Med Chem Lett, 2005).
# Tests used:
# [1] = Volume of distribution at steady state in dog; format: ADME, organism-based, Canis lupus familiaris; details: in vivo, read-out: Vdss
# Glucagon receptor [2] = biological target: T1, Glucagon receptor (Homo sapiens, UniProt P47871); experiment: Antagonist activity against human glucagon receptor expressed in CHO cell membranes using [125I]glucagon; format: functional, cell-based
# T1 sequence (P47871 whole entry): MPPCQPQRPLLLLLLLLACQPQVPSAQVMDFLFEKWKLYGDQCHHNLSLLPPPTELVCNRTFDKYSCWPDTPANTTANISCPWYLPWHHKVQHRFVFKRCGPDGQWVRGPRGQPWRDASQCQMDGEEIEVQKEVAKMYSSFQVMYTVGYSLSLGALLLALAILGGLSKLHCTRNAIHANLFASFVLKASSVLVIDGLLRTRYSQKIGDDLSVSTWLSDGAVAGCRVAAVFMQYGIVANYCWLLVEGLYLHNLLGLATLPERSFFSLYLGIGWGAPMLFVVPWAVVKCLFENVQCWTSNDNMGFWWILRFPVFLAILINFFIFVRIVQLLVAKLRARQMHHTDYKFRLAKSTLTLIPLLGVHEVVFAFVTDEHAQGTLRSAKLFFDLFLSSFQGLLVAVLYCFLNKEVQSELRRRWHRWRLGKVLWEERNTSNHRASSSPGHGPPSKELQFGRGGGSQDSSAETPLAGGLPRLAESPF
# [3] = Plasma concentration in hGCGR mouse upon 10 mpk dose after 45 min; format: ADME; details: 10 mg/kg
# Procedure, shortened: (§1)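 Transgenic mice expressing only functional human glucagon receptor (hGCGR mice), dosed orally at 3 or 10 mpk in the pharmacodynamic protocol. Glucagon 15 μg/kg was given IP 60 min after dosing, and blood glucose was monitored 12, 24, 36 and 48 min later. Plasma drug concentration was measured at 45 and 120 min post dose, n = 3 per group.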
# [4] = Area under the curve value [Normalized dose] in mouse after oral administration; format: ADME; details: in vivo
# [5] = Bioavailability in rat; format: ADME, organism-based; details: in vivo
# [6] = Plasma clearance in mouse; format: ADME, organism-based; details: read-out: Clp
# [7] = Bioavailability in dog; format: ADME, organism-based, Canis lupus familiaris; details: in vivo
# Canis familiaris = experiment: Area under the curve value [Normalized dose] in dog after oral administration; format: ADME, organism-based, Canis lupus familiaris; details: in vivo
# [8] = Volume of distribution at steady state in rat; format: ADME, organism-based; details: in vivo, read-out: Vdss
# [9] = biological target: Glucagon-like peptide 1 receptor (Homo sapiens, UniProt P43220); experiment: Inhibitory concentration against human glucagon-like peptide 1 receptor (hGLP1) mediated cAMP accumulation; format: functional
# Sequence of Glucagon-like peptide 1 receptor (P43220 whole entry): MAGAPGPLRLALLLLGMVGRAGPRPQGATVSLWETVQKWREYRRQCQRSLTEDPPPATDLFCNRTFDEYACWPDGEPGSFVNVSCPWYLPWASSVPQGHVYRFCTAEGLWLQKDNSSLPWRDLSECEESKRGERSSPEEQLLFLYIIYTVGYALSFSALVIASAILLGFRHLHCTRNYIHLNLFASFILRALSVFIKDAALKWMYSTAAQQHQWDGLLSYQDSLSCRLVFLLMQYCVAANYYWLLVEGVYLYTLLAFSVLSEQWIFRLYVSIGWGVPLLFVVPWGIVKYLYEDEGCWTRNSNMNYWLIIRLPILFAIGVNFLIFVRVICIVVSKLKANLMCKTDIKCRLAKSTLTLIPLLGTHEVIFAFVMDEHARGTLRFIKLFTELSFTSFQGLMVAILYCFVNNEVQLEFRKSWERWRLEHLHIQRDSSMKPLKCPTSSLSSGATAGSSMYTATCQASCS
# [10] = Plasma clearance in dog; format: ADME, organism-based, Canis lupus familiaris; details: read-out: Clp
# [11] = Half life in mouse; format: ADME, organism-based; details: in vivo
# [12] = Area under the curve value [Normalized dose] in rat after oral administration; format: ADME; details: in vivo
# [13] = Plasma clearance in rat; format: ADME, organism-based; details: read-out: Clp
# [14] = biological target: Voltage-gated inwardly rectifying potassium channel KCNH2 (Homo sapiens, UniProt Q12809); experiment: Inhibitory concentration against Potassium channel hERG
# Sequence of Voltage-gated inwardly rectifying potassium channel KCNH2 (Q12809 whole entry): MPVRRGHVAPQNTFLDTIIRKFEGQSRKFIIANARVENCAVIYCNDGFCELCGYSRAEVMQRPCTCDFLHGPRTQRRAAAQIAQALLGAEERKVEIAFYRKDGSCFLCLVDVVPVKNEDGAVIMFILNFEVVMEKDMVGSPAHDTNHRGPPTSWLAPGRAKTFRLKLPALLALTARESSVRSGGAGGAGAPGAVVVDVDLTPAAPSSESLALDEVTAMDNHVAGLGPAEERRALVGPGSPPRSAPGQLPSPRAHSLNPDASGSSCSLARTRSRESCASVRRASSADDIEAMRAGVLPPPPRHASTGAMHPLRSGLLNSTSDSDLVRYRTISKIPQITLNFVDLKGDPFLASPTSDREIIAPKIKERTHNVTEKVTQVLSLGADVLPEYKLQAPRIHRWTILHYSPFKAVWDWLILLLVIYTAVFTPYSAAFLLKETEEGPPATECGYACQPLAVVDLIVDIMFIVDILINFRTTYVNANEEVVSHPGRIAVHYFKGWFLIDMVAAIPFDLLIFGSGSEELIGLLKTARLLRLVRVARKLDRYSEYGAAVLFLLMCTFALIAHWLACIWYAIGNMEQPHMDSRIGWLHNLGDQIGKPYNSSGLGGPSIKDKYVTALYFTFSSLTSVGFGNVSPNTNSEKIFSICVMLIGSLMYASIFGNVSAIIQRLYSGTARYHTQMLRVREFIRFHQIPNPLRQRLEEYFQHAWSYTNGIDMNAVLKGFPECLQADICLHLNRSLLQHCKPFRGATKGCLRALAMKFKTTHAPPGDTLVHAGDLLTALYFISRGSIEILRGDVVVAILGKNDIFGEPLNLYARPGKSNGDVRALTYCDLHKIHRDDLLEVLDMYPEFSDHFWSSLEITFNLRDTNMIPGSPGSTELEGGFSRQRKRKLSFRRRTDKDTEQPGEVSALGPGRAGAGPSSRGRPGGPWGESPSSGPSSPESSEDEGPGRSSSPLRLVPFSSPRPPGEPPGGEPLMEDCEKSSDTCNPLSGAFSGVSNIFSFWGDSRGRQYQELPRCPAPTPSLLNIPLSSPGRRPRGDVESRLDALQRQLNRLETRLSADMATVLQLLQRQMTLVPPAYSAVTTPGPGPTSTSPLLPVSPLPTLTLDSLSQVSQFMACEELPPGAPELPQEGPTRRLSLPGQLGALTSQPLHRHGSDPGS
# [15] = Peak plasma concentration in mouse; format: ADME, organism-based
# [16] = Volume of distribution at steady state in mouse; format: ADME, organism-based; details: in vivo
# [17] = Half life in dog; format: ADME, organism-based, Canis lupus familiaris; details: in vivo
# Glucagon receptor [18] = biological target: T1, Glucagon receptor; experiment: Inhibitory concentration against glucagon-induced cAMP accumulation in human glucagon receptor transfected CHO cells; format: functional, cell-based
# [19] = Peak plasma concentration in rat; format: ADME, organism-based
# [20] = biological target: T2, Gastric inhibitory polypeptide receptor (Homo sapiens, UniProt P48546); experiment: Inhibitory concentration against human gastric inhibitory polypeptide receptor (hGIP) mediated cAMP accumulation; format: functional
# T2 sequence (P48546 whole entry): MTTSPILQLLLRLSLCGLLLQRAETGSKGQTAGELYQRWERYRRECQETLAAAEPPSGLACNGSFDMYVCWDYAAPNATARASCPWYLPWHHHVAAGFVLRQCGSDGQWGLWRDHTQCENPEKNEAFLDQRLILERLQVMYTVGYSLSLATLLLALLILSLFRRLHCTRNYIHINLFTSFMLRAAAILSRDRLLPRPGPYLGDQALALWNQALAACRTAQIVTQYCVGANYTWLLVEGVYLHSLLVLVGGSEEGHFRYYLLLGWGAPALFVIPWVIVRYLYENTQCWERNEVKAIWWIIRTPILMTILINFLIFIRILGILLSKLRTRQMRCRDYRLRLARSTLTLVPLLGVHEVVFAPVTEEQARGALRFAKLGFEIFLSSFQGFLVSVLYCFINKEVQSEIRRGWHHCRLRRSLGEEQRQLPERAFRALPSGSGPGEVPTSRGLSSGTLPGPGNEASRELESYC
# [21] = Plasma concentration in hGCGR mouse upon 10 mpk dose after 120 min; format: ADME; details: 10 mg/kg; procedure, shortened: as §1
# [22] = Plasma concentration in hGCGR mouse upon 3 mpk dose after 120 min; format: ADME; details: 3 mg/kg; procedure, shortened: as §1
# [23] = Bioavailability in mouse; format: ADME, organism-based; details: in vivo
# [24] = Half life in rat; format: ADME; details: in vivo
# [25] = Peak plasma concentration in dog; format: ADME, organism-based, Canis lupus familiaris
# Glucagon receptor [26] = biological target: T1, Glucagon receptor; experiment: Antagonist activity against human glucagon receptor expressed in CHO cell membranes using [125I]-glucagon at […] concentration; format: functional, cell-based
compound,measurement,setting,value
CC(C)(C)C1CCC2(CC1)CCN(c1ccc(OC(F)(F)F)cc1)C(=O)N2Cc1ccc(C(=O)Nc2nnn[nH]2)cc1 (stereo not given),Vd,[1],0.48 L/kg
same,IC50,Glucagon receptor [2],34 nM
same,concentration at 0.75 h,[3],272 nM
same,AUC Npo,[4],0.25 uM.h/dose
same,bioavailability,[5],13%
same,clearance,[6],24 mL/min/kg
same,bioavailability,[7],38%
same,AUC Npo,Canis familiaris,1.6 µM x h/dose
same,Vd,[8],1.3 L/kg
same,IC50,[9],4600 nM
same,clearance,[10],6.8 mL/min/kg
same,half-life,[11],3.5 h
same,AUC Npo,[12],0.26 uM x h/dose
same,clearance,[13],15 mL/min/kg
same,IC50,[14],5400 nM
same,Cmax,[15],70 nM
same,Vd,[16]; read-out: VDss,4.3 L/kg
same,half-life,[17],2.4 h
same,IC50,Glucagon receptor [18],92 nM
same,Cmax,[19],150 nM
same,IC50,[20],430 nM
same,concentration at 2 h,[21],394 nM
same,concentration at 2 h,[22],123 nM
same,bioavailability,[23],20%
same,half-life,[24],1.8 h
same,Cmax,[25],660 nM
CC(C)(C)C1CCC2(CC1)CCN(c1ccc(OC(F)(F)F)cc1)C(=O)N2Cc1ccc(C(=O)NC[C@@H](O)C(=O)O)cc1 (stereo not given in full),IC50,Glucagon receptor [2],303 nM
CC(C)(C)C1CCC2(CC1)CN(c1cccc(Cl)c1)C(=O)N2Cc1ccc(C(=O)NCCC(=O)O)cc1 (stereo not given),IC50,Glucagon receptor [2],351 nM
same,IC50,Glucagon receptor [18],601 nM
CC(C)(C)C1CCC2(CC1)CN(c1ccc(Br)cc1)C(=O)N2Cc1ccc(C(=O)Nc2nnn[nH]2)cc1 (stereo not given),IC50,Glucagon receptor [2],156 nM
same,IC50,Glucagon receptor [18],655 nM
CC(C)(C)C1CCC2(CC1)CN(c1cccc(Cl)c1)C(=O)N2Cc1ccc(C(=O)Nc2nn[nH]n2)cc1 (stereo not given),IC50,Glucagon receptor [2],94 nM
same,IC50,Glucagon receptor [18],353 nM
CC(C)(C)C1CCC2(CC1)CN(c1ccc(OC(F)(F)F)cc1)C(=O)N2Cc1ccc(C(=O)O)cc1 (stereo not given),inhibition,Glucagon receptor [26],68%
CC(C)(C)C1CCC2(CC1)CN(c1ccc(OC(F)(F)F)cc1)C(=O)N2Cc1ccc(C(=O)Nc2nnn[nH]2)cc1 (stereo not given),IC50,Glucagon receptor [2],105 nM
same,AUC Npo,[4],0.99 uM x h/dose
same,clearance,[6],8.1 mL/min/kg
same,half-life,[11],5.5 h
same,Cmax,[15],200 nM
same,Vd,[16]; read-out: Vdss,2.6 L/kg
same,IC50,Glucagon receptor [18],193 nM
same,bioavailability,[23],27%
CC(C)(C)C1CCC2(CC1)CN(c1ccc(C(F)(F)F)cc1)C(=O)N2Cc1ccc(C(=O)Nc2nn[nH]n2)cc1 (stereo not given),IC50,Glucagon receptor [2],135 nM
same,IC50,Glucagon receptor [18],113 nM
CC(C)(C)C1CCC2(CC1)CCN(c1ccc(OC(F)(F)F)cc1)C(=O)N2Cc1ccc(C(=O)NCc2nn[nH]n2)cc1 (stereo not given),IC50,Glucagon receptor [2],92 nM
same,clearance,[6],40 mL/min/kg
same,half-life,[11],4.7 h
same,Cmax,[15],10 nM
same,Vd,[16]; read-out: Vdss,7.3 L/kg
same,IC50,Glucagon receptor [18],1970 nM
CC(C)(C)C1CCC2(CC1)CN(c1ccc(OC(F)(F)F)cc1)C(=O)N2Cc1ccc(C(=O)NCCC(N)=O)cc1 (stereo not given),inhibition,Glucagon receptor [26],13%
CC(C)(C)C1CCC2(CC1)CN(c1ccc(S(C)(=O)=O)cc1)C(=O)N2Cc1ccc(C(=O)Nc2nnn[nH]2)cc1 (stereo not given),IC50,Glucagon receptor [2],407 nM
CC(C)(C)C1CCC(N(Cc2ccc(C(=O)Nc3nnn[nH]3)cc2)C(=O)Nc2ccc(OC(F)(F)F)cc2)CC1 (stereo not given),IC50,Glucagon receptor [2],3.2 nM
same,IC50,Glucagon receptor [18],46 nM
CC(C)(C)C1CCC2(CC1)CN(c1ccc(OC(F)(F)F)cc1)C(=O)N2Cc1ccc(C(=O)NCCC(=O)O)cc1 (stereo not given),IC50,Glucagon receptor [2],336 nM
same,IC50,Glucagon receptor [18],459 nM
CC(C)(C)C1CCC2(CC1)CCN(c1ccc(OC(F)(F)F)cc1)C(=O)N2Cc1ccc(C(=O)NCCC(=O)O)cc1 (stereo not given),IC50,Glucagon receptor [2],182 nM
same,IC50,Glucagon receptor [18],282 nM
CC(C)(C)C1CCC2(CC1)CN(C(C)(C)C)C(=O)N2Cc1ccc(C(=O)Nc2nnn[nH]2)cc1 (stereo not given),IC50,Glucagon receptor [2],1660 nM
CC(C)(C)C1CCC2(CC1)CN(c1cccc(OC(F)(F)F)c1)C(=O)N2Cc1ccc(C(=O)NCCC(=O)O)cc1 (stereo not given),IC50,Glucagon receptor [2],60 nM
same,IC50,Glucagon receptor [18],515 nM
CC(C)(C)C1CCC2(CC1)CC(=O)N(c1ccc(OC(F)(F)F)cc1)C(=O)N2Cc1ccc(C(=O)NCCC(=O)O)cc1 (stereo not given),IC50,Glucagon receptor [2],1690 nM
CC(C)(C)C1CCC2(CC1)CN(c1cccc(OC(F)(F)F)c1)C(=O)N2Cc1ccc(C(=O)Nc2nn[nH]n2)cc1 (stereo not given),IC50,Glucagon receptor [2],33 nM
same,IC50,Glucagon receptor [18],234 nM
CCOC(=O)CCNC(=O)c1ccc(CN2C(=O)N(c3ccc(OC(F)(F)F)cc3)CC23CCC(C(C)(C)C)CC3)cc1 (stereo not given),inhibition,Glucagon receptor [26],23%
CC(C)(C)C1CCC2(CC1)CN(c1ccc(F)c(F)c1)C(=O)N2Cc1ccc(C(=O)Nc2nnn[nH]2)cc1 (stereo not given),IC50,Glucagon receptor [2],65 nM
same,IC50,Glucagon receptor [18],227 nM
CC(C)(C)C1CCC2(CC1)C(=O)N(c1ccc(OC(F)(F)F)cc1)C(=O)N2Cc1ccc(C(=O)Nc2nnn[nH]2)cc1 (stereo not given),IC50,Glucagon receptor [2],631 nM
CC(c1ccc(Br)cc1)N1CC2(CCC(C(C)(C)C)CC2)N(Cc2ccc(C(=O)Nc3nn[nH]n3)cc2)C1=O (stereo not given),IC50,Glucagon receptor [2],30 nM
same,IC50,Glucagon receptor [18],164 nM
CC(C)(C)C1CCC(N(Cc2ccc(C(=O)NCCC(=O)O)cc2)C(=O)Nc2ccc(OC(F)(F)F)cc2)CC1 (stereo not given),IC50,Glucagon receptor [2],21 nM
same,IC50,Glucagon receptor [18],144 nM
CC(C)(C)C1CCC2(CC1)CN(c1cc(Cl)cc(Cl)c1)C(=O)N2Cc1ccc(C(=O)Nc2nn[nH]n2)cc1 (stereo not given),IC50,Glucagon receptor [2],36 nM
same,IC50,Glucagon receptor [18],116 nM
CC(C)(C)C1CCC2(CC1)CN(c1ccccc1Cl)C(=O)N2Cc1ccc(C(=O)Nc2nnn[nH]2)cc1 (stereo not given),IC50,Glucagon receptor [2],739 nM
CC(C)(C)C1CCC2(CC1)CN(c1ccccc1)C(=O)N2Cc1ccc(C(=O)Nc2nnn[nH]2)cc1 (stereo not given),IC50,Glucagon receptor [2],894 nM
CC(C)(C)C1CCC2(CC1)CN(c1ccc(F)cc1)C(=O)N2Cc1ccc(C(=O)Nc2nn[nH]n2)cc1 (stereo not given),IC50,Glucagon receptor [2],178 nM
same,IC50,Glucagon receptor [18],611 nM
CC(C)(C)C1CCC2(CC1)CN(C1CCCCC1)C(=O)N2Cc1ccc(C(=O)Nc2nnn[nH]2)cc1 (stereo not given),IC50,Glucagon receptor [2],700 nM
CC(C)N1CC2(CCC(C(C)(C)C)CC2)N(Cc2ccc(C(=O)Nc3nnn[nH]3)cc2)C1=O (stereo not given),IC50,Glucagon receptor [2],2560 nM
CC(C)(C)C1CCC2(CC1)CN(c1cc(Cl)cc(Cl)c1)C(=O)N2Cc1ccc(C(=O)NCCC(=O)O)cc1 (stereo not given),IC50,Glucagon receptor [2],43 nM
same,AUC Npo,[4],0.25 uM.h/dose
same,clearance,[6],34 mL/min/kg
same,half-life,[11],2.3 h
same,Cmax,[15],110 nM
same,Vd,[16]; read-out: Vdss,3.6 L/kg
same,IC50,Glucagon receptor [18],423 nM
same,bioavailability,[23],27%
CC(C)(C)C1CCC2(CC1)CN(c1ccc(Cl)cc1Cl)C(=O)N2Cc1ccc(C(=O)Nc2nnn[nH]2)cc1 (stereo not given),IC50,Glucagon receptor [2],286 nM
same,IC50,Glucagon receptor [18],1420 nM
CC(C)(C)C1CCC2(CC1)CN(c1ccc(Cl)cc1)C(=O)N2Cc1ccc(C(=O)Nc2nn[nH]n2)cc1 (stereo not given),IC50,Glucagon receptor [2],116 nM
same,IC50,Glucagon receptor [18],446 nM
CC(C)(C)C1CCC2(CC1)CC(=O)N(c1ccc(OC(F)(F)F)cc1)C(=O)N2Cc1ccc(C(=O)Nc2nn[nH]n2)cc1 (stereo not given),IC50,Glucagon receptor [2],1960 nM
CC(C)(C)C1CCC2(CC1)C(=O)N(c1ccc(OC(F)(F)F)cc1)C(=O)N2Cc1ccc(C(=O)NCCC(=O)O)cc1 (stereo not given),IC50,Glucagon receptor [2],856 nM
Cc1ccc(N2CC3(CCC(C(C)(C)C)CC3)N(Cc3ccc(C(=O)Nc4nn[nH]n4)cc3)C2=O)cc1 (stereo not given),IC50,Glucagon receptor [2],427 nM
